Each structure is given as a SMILES string. Active and inactive are the calls of the source. The calls are words filed in the database; no cut-off is given here.

Data set [1] deals with T1, Cannabinoid receptor 2 (Homo sapiens, UniProt P34972). As to the kind of experiment: Displacement of [3H]CP55,940 from N-terminal HA-tagged human CB2 receptor expressed in HEK293 cell membranes after 1 hr by microbeta scintillation counting method. To be noted: read-out: Ki.
For data set [2], the target named is T2, Nicotinamide N-methyltransferase (Homo sapiens) (UniProt P40261).
T2 sequence (whole entry): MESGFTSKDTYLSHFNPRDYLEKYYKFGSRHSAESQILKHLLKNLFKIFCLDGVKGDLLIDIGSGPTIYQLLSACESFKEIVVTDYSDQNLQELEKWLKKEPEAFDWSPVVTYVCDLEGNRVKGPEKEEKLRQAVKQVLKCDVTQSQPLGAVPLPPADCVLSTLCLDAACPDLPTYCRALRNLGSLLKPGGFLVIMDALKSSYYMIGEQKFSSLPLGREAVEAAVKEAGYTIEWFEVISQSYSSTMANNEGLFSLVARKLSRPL
As to the kind of experiment: Inhibition of NNMT (unknown origin).

The target in data set [3] is Proprotein convertase subtilisin/kexin type 9 (Homo sapiens) (UniProt Q8NBP7). As to the kind of experiment: Inhibition of PCSK9 (unknown origin).
Chain of Proprotein convertase subtilisin/kexin type 9 (Homo sapiens) (Q8NBP7 31-152 limits assumed): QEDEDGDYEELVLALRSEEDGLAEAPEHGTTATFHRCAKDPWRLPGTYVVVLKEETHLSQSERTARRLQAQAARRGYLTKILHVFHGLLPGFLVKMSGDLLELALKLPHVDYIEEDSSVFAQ
Chain of Proprotein convertase subtilisin/kexin type 9 (Homo sapiens) (Q8NBP7 153-692 limits assumed): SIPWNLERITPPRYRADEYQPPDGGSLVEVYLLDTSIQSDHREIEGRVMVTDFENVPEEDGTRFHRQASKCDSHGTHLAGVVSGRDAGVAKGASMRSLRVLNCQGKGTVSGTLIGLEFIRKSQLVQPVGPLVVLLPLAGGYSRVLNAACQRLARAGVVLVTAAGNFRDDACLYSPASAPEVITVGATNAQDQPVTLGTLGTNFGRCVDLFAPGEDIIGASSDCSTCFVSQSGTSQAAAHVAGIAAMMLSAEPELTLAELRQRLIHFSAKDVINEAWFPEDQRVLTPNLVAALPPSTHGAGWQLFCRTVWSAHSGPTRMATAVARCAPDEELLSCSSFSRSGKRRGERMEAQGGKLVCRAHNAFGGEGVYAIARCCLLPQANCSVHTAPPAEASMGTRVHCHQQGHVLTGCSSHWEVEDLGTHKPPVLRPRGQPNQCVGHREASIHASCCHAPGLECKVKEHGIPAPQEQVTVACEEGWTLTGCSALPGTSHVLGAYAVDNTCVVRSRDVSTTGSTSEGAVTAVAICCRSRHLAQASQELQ
In data set [4] the target is T3, Potassium voltage-gated channel subfamily KQT member 3 (Homo sapiens) (UniProt O43525).
T3 sequence (whole entry): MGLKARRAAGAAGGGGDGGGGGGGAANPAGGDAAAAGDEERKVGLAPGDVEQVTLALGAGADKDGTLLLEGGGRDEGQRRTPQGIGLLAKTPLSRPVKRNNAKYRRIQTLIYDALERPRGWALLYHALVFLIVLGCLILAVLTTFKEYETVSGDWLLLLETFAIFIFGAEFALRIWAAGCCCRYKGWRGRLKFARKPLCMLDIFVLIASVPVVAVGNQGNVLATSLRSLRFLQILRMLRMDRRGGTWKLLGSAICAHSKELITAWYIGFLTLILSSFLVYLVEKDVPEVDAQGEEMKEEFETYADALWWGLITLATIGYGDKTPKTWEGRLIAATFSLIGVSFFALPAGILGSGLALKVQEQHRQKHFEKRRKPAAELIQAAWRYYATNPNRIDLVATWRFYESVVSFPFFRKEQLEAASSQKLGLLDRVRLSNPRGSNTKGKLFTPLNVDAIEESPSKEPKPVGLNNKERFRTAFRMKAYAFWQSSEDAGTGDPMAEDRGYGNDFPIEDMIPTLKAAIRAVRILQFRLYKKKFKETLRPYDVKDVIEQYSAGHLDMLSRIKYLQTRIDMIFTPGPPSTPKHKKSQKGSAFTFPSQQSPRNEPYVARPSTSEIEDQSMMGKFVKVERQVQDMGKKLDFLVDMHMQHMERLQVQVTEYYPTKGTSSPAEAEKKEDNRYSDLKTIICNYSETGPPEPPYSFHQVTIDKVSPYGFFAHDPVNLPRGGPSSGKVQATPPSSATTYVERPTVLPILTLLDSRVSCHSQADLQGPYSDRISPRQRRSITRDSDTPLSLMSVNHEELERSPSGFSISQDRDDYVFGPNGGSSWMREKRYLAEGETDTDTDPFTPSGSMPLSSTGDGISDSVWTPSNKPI
Kind of data set: Agonist activity at KCNQ3 (unknown origin).

Data set [5] has as its target T4, Cannabinoid receptor 1 (Homo sapiens, UniProt P21554). Kind of data set: Displacement of [3H]CP55,940 from N-terminal HA-tagged human CB1 receptor expressed in HEK293 cell membranes at 10 uM after 1 hr by microbeta scintillation counting method relative to control. The gist of the method: (§1)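 Single-point competition screen against [3H]CP55,940 in HEK293 cells over-expressing 3HA-tagged hCB2 or hCB1. Compounds giving more than 50% displacement went on to full concentration-response curves.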

The next data set deals with Leishmania donovani. As to the kind of experiment: Growth inhibition of Leishmania donovani. The class given is functional, organism-based.
Data set [6] concerns HEK293. Kind of data set: Effect on forskolin-stimulated cAMP level in HEK293 cells at 10 uM by BRET assay relative to control. The data set is classed as ADME, cell-based. To be noted: human, hek293, 10 µM. In outline:
(§2)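 Wild-type HEK293 cells lacking transfected receptor, tested at 10 µM and 1 µM. Forskolin-stimulated cAMP measured by BRET as a check that responses are receptor-mediated.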

Data set [7] deals with T5, Free fatty acid receptor 4 (Homo sapiens) (UniProt Q5NUL3).
T5 sequence (whole entry): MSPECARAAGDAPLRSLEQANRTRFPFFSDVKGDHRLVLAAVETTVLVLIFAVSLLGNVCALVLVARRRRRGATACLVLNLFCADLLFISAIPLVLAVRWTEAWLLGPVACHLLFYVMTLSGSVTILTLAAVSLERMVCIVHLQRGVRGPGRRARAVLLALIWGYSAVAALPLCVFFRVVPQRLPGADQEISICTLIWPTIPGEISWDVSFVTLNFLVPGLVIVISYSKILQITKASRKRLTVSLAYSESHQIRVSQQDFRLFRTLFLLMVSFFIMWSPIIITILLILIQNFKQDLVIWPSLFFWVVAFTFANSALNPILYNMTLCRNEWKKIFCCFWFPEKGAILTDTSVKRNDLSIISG
Kind of data set: Agonist activity at GPR120 (unknown origin). The data set is classed as functional.

The subject of data set [8] is HEK293. As to the kind of experiment: Effect on forskolin-stimulated cAMP level in HEK293 cells at 1 uM by BRET assay relative to control. The class given is ADME, cell-based. To be noted: human, hek293, 1 µM. In outline: as §2
Data set [9] addresses T4, Cannabinoid receptor 1. Kind of data set: Activity at N-terminal HA-tagged human CB1 receptor expressed in HEK293 cells transfected with YFP-Epac-RLuc assessed as effect on forskolin-stimulated cAMP level by BRET assay. The data set is classed as functional, cell-based. The gist of the method: (§3)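 BRET cAMP biosensor read-out in HEK293 cells expressing HA-tagged human CB1 or CB2, with forskolin stimulation (5 µM). Concentration-response curves; area-under-curve values normalised to forskolin alone = 100% and basal = 0%. EC50 taken for agonists and IC50 for inverse agonists. Mean of at least three independent experiments, each point in duplicate.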

Data set [10] has as its target T1, Cannabinoid receptor 2. As to the kind of experiment: Displacement of [3H]CP55,940 from N-terminal HA-tagged human CB2 receptor expressed in HEK293 cell membranes at 10 uM after 1 hr by microbeta scintillation counting method relative to control. The gist of the method: as §1
Data set [11] has as its target Interleukin-17A (Homo sapiens) (UniProt Q16552). As to the kind of experiment: Inhibition of IL-17 (unknown origin) assessed as disruption of IL-17 protein-protein interaction.
Data set [12] addresses Potassium voltage-gated channel subfamily KQT member 2 (Homo sapiens) (UniProt O43526). Kind of data set: Agonist activity at KCNQ2 (unknown origin).
Data set [13] has as its target T1, Cannabinoid receptor 2. As to the kind of experiment: Activity at N-terminal HA-tagged human CB2 receptor expressed in HEK293 cells transfected with YFP-Epac-RLuc assessed as effect on forskolin-stimulated cAMP level by BRET assay. The class given is functional, cell-based. In outline: as §3
Data set [14] has as its target T4, Cannabinoid receptor 1. As to the kind of experiment: Displacement of [3H]CP55,940 from N-terminal HA-tagged human CB1 receptor expressed in HEK293 cell membranes after 1 hr by microbeta scintillation counting method. To be noted: read-out: Ki.
Data set [15] addresses T4, Cannabinoid receptor 1. As to the kind of experiment: Activity at N-terminal HA-tagged human CB1 receptor expressed in HEK293 cells transfected with YFP-Epac-RLuc assessed as effect on forskolin-stimulated cAMP level by BRET assay relative to control. The data set is classed as functional, cell-based. In outline: as §3
The target of data set [16] is T1, Cannabinoid receptor 2. As to the kind of experiment: Activity at N-terminal HA-tagged human CB2 receptor expressed in HEK293 cells transfected with YFP-Epac-RLuc assessed as effect on forskolin-stimulated cAMP level by BRET assay relative to control. The data set is classed as functional, cell-based. In outline: as §3

T1 sequence (P34972 whole entry): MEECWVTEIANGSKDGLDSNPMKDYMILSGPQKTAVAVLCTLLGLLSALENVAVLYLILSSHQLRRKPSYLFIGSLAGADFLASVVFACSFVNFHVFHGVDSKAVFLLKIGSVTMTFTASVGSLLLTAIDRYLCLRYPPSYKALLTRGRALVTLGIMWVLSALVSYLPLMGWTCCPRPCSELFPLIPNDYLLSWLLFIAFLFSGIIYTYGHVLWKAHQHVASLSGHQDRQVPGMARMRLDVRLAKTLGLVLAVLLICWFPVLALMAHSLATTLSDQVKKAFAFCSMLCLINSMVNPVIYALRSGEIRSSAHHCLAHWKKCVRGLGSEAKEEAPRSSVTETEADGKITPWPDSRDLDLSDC
T4 sequence (P21554 whole entry): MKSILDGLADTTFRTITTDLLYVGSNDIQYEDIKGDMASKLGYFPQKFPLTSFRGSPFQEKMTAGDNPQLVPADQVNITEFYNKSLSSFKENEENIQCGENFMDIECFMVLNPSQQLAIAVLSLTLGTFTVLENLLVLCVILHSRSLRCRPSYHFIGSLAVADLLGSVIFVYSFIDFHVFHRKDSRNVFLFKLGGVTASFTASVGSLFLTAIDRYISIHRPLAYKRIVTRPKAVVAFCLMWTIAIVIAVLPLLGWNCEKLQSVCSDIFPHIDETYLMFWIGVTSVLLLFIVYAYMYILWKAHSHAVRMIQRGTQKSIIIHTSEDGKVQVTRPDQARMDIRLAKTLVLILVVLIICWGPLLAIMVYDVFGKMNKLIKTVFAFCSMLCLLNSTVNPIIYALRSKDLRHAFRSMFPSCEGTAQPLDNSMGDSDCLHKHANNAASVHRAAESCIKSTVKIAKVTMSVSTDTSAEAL
Chain of Interleukin-17A (Homo sapiens) (Q16552 whole entry): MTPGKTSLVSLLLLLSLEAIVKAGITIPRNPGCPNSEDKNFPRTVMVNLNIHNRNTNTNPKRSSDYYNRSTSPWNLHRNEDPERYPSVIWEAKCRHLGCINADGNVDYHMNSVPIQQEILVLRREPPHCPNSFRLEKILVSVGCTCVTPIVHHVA
Chain of Potassium voltage-gated channel subfamily KQT member 2 (Homo sapiens) (O43526 whole entry): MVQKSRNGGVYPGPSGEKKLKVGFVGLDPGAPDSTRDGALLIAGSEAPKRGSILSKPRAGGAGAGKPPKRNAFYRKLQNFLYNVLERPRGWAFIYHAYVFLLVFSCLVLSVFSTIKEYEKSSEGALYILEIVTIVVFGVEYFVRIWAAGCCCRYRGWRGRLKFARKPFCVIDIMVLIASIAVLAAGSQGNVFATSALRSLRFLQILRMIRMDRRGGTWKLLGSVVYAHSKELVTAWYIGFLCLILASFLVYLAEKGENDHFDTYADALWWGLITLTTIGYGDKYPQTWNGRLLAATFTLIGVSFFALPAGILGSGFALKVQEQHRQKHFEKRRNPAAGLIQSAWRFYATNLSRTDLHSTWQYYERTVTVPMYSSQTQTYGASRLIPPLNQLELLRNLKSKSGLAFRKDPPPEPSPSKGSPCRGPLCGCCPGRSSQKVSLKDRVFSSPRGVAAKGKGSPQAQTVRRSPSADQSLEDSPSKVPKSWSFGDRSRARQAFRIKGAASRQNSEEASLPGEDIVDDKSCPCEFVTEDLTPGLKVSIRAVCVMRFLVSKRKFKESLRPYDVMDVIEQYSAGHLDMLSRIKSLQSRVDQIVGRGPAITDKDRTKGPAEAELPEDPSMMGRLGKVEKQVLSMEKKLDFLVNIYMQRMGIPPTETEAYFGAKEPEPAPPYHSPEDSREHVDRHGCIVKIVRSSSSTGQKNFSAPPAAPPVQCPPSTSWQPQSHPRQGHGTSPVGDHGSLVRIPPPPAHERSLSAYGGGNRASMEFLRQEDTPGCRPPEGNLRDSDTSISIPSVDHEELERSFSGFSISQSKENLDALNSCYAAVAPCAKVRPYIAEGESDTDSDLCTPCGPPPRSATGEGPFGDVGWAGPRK

With `CCCOc1ccc2c(c1)c(C(=O)c1ccc(OC)cc1)cn2CC1CCOCC1`, the inhibitory constant (Ki) at Cannabinoid receptor 2 [1] was determined as 1.35 µM; on Cannabinoid receptor 1 [14], 4.53 µM. The inhibition result in data set [2], in data set [3] and in data set [11] was “inactive” throughout. For the same compound, the outcome (in data set [4]; in [7]; on Cannabinoid receptor 1 [9]; in data set [12]; on Cannabinoid receptor 2 [13]) was inactive. The inhibition at Cannabinoid receptor 1 [5] and on Cannabinoid receptor 2 [10] was more than 50% throughout. Further, the “growth inhibition (GI)” value with Leishmania donovani is “inactive”. Also, the Activity came out at 127.6% in the data set with HEK293 [6] and 95% in the data set with HEK293 [8]. Further, the Emax result at Cannabinoid receptor 1 [15] and on Cannabinoid receptor 2 [16] was “inactive” in each case.

The record behind these values is ChEMBL document CHEMBL4251662, “Alkyl indole-based cannabinoid type 2 receptor tools: Exploration of linker and fluorophore attachment” (Eur J Med Chem, 2018).
